MC4R antagonist = antagonists of human melanocortin 4 receptor (MC4R). inhibition, % at 6.5 µM. MC4R-expressing cells, MTII-stimulated cAMP, LANCE TR-FRET. actives 0.48% (n = 360,000). AID 540295;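 active = inhibition above its plate's cutoff, the mean of tested wells on that plate plus 3 SD, cut at about 29% in these data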
Target sequence (P32245 whole entry, looked up): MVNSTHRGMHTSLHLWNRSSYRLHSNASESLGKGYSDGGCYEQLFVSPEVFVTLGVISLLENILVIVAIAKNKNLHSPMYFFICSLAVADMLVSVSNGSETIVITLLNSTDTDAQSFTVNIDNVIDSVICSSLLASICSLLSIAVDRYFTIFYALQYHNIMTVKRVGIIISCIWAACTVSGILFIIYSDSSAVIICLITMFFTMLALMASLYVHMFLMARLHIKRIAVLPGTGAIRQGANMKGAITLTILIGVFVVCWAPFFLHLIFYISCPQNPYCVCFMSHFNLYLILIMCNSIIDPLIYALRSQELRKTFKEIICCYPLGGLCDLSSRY
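Test system: U2OS cells stably expressing human melanocortin 4 receptor (MC4R); also added: Melanotan II challenge; compound: 6.5 µM single dose; timing: 30-min compound preincubation, 1-h Melanotan II challenge, 1-h detection, room temperature; signal: Eu-cAMP/anti-cAMP TR-FRET, emission 671 nm; repeats: one well per compound, no replicates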
AI-2 QS modul = Vibrio harveyi AI-2 quorum sensing modulation | AID 2094 | Vibrio harveyi JMH597 AI-2 luminescence/OD600 ratio, 9 h; active compounds read low; strain lacks LuxN and CqsS sensors; 0 = neutral-control median | activity change, % at 7.5 µM | actives 0.4% (n = 300,000); in the data active = activity change below about -75%, passing the limit was not always enough; inconclusive = no clear call, values can overlap the other calls;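 also: luminescence divided by OD600 gain over 9 h not by final OD600 alone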
NTR1 agonist = agonists of human neurotensin receptor NTR1; P30989; NTR1-U2OS beta-arrestin-GFP spot imaging, agonist mode; activation, % at 20 µM; actives 0.17% (n = 330,000); AID 493036;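 active = activation at or above 40% of the spot to cytoplasm intensity ratio, with at least 20 cells analyzed; inconclusive = wells under 20 cells, flagged as cytotoxic or low count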
Target sequence (P30989 whole entry, looked up): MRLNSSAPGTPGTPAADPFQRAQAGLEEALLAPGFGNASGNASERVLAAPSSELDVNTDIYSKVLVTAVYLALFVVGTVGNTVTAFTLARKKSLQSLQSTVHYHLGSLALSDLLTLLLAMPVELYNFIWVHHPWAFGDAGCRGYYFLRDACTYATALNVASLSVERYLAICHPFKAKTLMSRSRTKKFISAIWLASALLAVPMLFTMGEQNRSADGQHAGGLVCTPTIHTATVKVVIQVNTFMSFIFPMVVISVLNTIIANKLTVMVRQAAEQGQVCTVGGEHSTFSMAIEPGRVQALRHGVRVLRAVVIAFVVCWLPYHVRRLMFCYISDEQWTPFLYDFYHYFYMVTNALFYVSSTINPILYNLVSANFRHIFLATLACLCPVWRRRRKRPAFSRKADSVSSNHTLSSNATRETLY
MC4R barr agon = activates human MC4R beta-arrestin recruitment | P32245 | U2OS MC4R beta-arrestin complementation, luminescence; percent of melanotan II response, DMSO zero | activation, % at 8.9 µM | actives 0.98% (n = 360,000) | AID 540308;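 active = activation above a per-plate cutoff, the mean activation of sample wells on that plate plus 3 SD, cut at about 8% in these data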
JMH597 growth rt = retest Vibrio harveyi JMH597 growth inhibition; growth inhibition, % at 7.5 µM; shares compounds with AI-2 QS modul; actives 1% (n = 750); AID 2726; OD600 absorbance, 9 h; lacks LuxN and CqsS sensors;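 active = every replicate shows growth inhibition above 50%; inconclusive = at least half, but not all, replicates pass that cutoff; inactive = fewer than half of replicates pass it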
BB721 lum counter = retest counter-screen: lowers luminescence of constitutive-QS Vibrio harveyi BB721; shares compounds with AI-2 QS modul; 9 h; inhibition, % at 7.5 µM; actives 95% (n = 750);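 active = inhibition above about 80% in every replicate, not just on average, limit read from the data; inconclusive = at least half of replicates past the limit, but not all; inactive = fewer than half of replicates past the limit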
BB721 growth = retest: blocks Vibrio harveyi BB721 growth; OD600 absorbance, 9 h; growth inhibition, % at 7.5 µM; actives 3% (n = 750); shares compounds with AI-2 QS modul;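 active = every replicate shows growth inhibition above 50%; inconclusive = at least half but not all replicates above 50% inhibition; inactive = under half of replicates above 50% inhibition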
JMH597 AI-2 mod = Vibrio harveyi AI-2 signaling luminescence modulation – JMH597 strain, confirmation | AID 2736 | actives 97% (n = 750) | Vibrio harveyi JMH597 AI-2 quorum sensing luminescence, 9 h; luxN and CqsS knockout, AI-2 only | shares compounds with AI-2 QS modul | inhibition, % at 7.5 µM;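 active = every replicate shows more than 75% inhibition of signal versus neutral control wells; inconclusive = half to three quarters of replicates exceed 75% inhibition; inactive = fewer than half of replicates exceed 75% inhibition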
Of the large screens only hits and unclear results are named; the others gave an inactive call (follow-up assays come after a bar, where shown). Shown are actives, neighbours in structure and some others; about 1.8% of the full set was active somewhere.

COCCN(C(=O)COC(=O)CCC1CCCC1)c1c(N)n(Cc2ccccc2)c(=O)[nH]c1=O	none
O=C(Nc1cc(-c2ccccc2)[nH]n1)c1ccccc1	AI-2 QS modul -79 | JMH597 growth rt inactive | BB721 lum counter 88 | BB721 growth inactive | JMH597 AI-2 mod 93
Cc1ccc(C(=O)CCC(=O)Nc2cccc(C)c2)cc1	AI-2 QS modul -89 | JMH597 growth rt inactive | BB721 lum counter 96 | BB721 growth inactive | JMH597 AI-2 mod 97
NC(COCc1ccccc1)c1csc(Nc2nccc(C(F)(F)F)n2)n1 (stereo not given)	none (no result: AI-2 QS modul, NTR1 agonist)
c1cncc(-c2nnc(SCc3cccc4ccccc34)o2)c1	AI-2 QS modul -96 | JMH597 growth rt inactive | BB721 lum counter 99 | BB721 growth inactive | JMH597 AI-2 mod 99
CS(=O)(=O)c1ccc2nc(NC(=O)CCS(=O)(=O)c3ccccc3)sc2c1	none
Nc1c(S(=O)(=O)c2ccccc2)nnn1-c1ccccc1	AI-2 QS modul -97 | JMH597 growth rt inactive | BB721 lum counter 100 | BB721 growth inactive | JMH597 AI-2 mod 100
CC(C)(C)c1ccc(OCC(=O)NN2Cc3ccccc3C2=N)cc1	AI-2 QS modul -89 | JMH597 growth rt inactive | BB721 lum counter inconclusive | BB721 growth inactive | JMH597 AI-2 mod 88
CCc1cccc(OCC(=O)Nc2ccc(S(=O)(=O)N3CCCC3)cc2)c1	AI-2 QS modul -90 | JMH597 growth rt inactive | BB721 lum counter 97 | BB721 growth inconclusive | JMH597 AI-2 mod 98
O=S(=O)(c1ccccc1)N(CC(F)(F)F)c1ccc(C(O)(C(F)(F)F)C(F)(F)F)cc1	none (no result: AI-2 QS modul, NTR1 agonist)
C=Cn1c(C(=O)O)ccc1-c1ccc(CC)cc1	AI-2 QS modul -87 | JMH597 growth rt inactive | BB721 lum counter inactive | BB721 growth inactive | JMH597 AI-2 mod 100
c1ccc(CSc2nnc(-c3cccnc3)o2)cc1	AI-2 QS modul -95 | JMH597 growth rt inactive | BB721 lum counter 99 | BB721 growth inactive | JMH597 AI-2 mod 99
CCOC(Cn1c(SCC(=O)Nc2cc(C)on2)nc2ccccc2c1=O)OCC	none
O=C1NC[C@@H](c2ccccc2)OC(=O)[C@H](Cc2ccc(F)cc2)C/C=C\C[C@H]1CC(=O)N(CCO)Cc1ccccc1	none (no result: AI-2 QS modul)
CCc1ccc(C(=O)COC(=O)c2nn(C)c(=O)c3ccccc23)cc1	none
COc1ccc(N(CC(=O)Nc2ccc(OC)c(OC)c2)S(=O)(=O)c2ccccc2)cc1Cl	none
Cc1cccc(OCC(=O)Nc2ccc(S(=O)(=O)N3CCCC3)cc2)c1	AI-2 QS modul -97 | JMH597 growth rt inactive | BB721 lum counter 99 | BB721 growth inactive | JMH597 AI-2 mod 100
Cc1cc(C)cc(NC(=O)Cn2nnc3ccccc3c2=O)c1	AI-2 QS modul -83 | JMH597 growth rt inactive | BB721 lum counter 96 | BB721 growth inactive | JMH597 AI-2 mod 97
O=C(Nc1cc(-c2ccccc2)[nH]n1)c1ccccc1F	AI-2 QS modul -86 | JMH597 growth rt inactive | BB721 lum counter 92 | BB721 growth inactive | JMH597 AI-2 mod 94
Nn1c(SCc2ccc(F)cc2)nnc1-c1cccnc1	none
CCc1ccc(OCC(=O)O/N=C(\N)c2cccnc2)cc1	AI-2 QS modul -92 | JMH597 growth rt inactive | BB721 lum counter 95 | BB721 growth inactive | JMH597 AI-2 mod 96
CC1CCc2nc(NC(=O)CN3CCN(c4ccccc4)CC3)sc2C1 (stereo not given)	none
Nc1nc(SCC(=O)Nc2ccc(Oc3ccccc3)cc2)n[nH]1	AI-2 QS modul -90 | JMH597 growth rt inactive | BB721 lum counter 95 | BB721 growth inactive | JMH597 AI-2 mod 97
CN1CCN(S(=O)(=O)c2ccc(Oc3ccc(Br)cc3F)nc2)CC1	AI-2 QS modul -84 | JMH597 growth rt inactive | BB721 lum counter 82 | BB721 growth inactive | JMH597 AI-2 mod 99
Fc1ccc(CSc2nnc(-c3cccnc3)o2)cc1	AI-2 QS modul -93 | JMH597 growth rt inactive | BB721 lum counter 98 | BB721 growth inactive | JMH597 AI-2 mod 99
O=C(NC(=S)Nc1ccc(S(=O)(=O)N2CCCC2)cc1)c1cccs1	none
Cc1cccc(NC(=O)COC(=O)c2cc(C)oc2C)c1	AI-2 QS modul -88 | JMH597 growth rt inactive | BB721 lum counter 95 | BB721 growth inactive | JMH597 AI-2 mod 97
Brc1ccc(CSc2nnc(-c3cccnc3)o2)cc1	AI-2 QS modul -94 | JMH597 growth rt inactive | BB721 lum counter 98 | BB721 growth inactive | JMH597 AI-2 mod 99
Nn1c(SCc2ccc(Br)cc2)nnc1-c1cccnc1	AI-2 QS modul -86 | JMH597 growth rt inactive | BB721 lum counter 95 | BB721 growth inactive | JMH597 AI-2 mod 96
COc1ccccc1CNC(=O)COc1ccc(S(=O)(=O)N2CCCC2)cc1	AI-2 QS modul inconclusive | JMH597 growth rt inactive | BB721 lum counter 85 | BB721 growth inactive | JMH597 AI-2 mod 93
COC(=O)c1ccc(Oc2ccc(C(C)(C)C)cc2)c([N+](=O)[O-])c1	AI-2 QS modul inconclusive | JMH597 growth rt inactive | BB721 lum counter 84 | BB721 growth inconclusive | JMH597 AI-2 mod 91
CC(=O)c1ccc(NCCC(=O)c2ccccc2)cc1	AI-2 QS modul -83 | JMH597 growth rt inactive | BB721 lum counter 93 | BB721 growth inactive | JMH597 AI-2 mod 95
O=C(NC(=S)Nc1ccccc1)c1ccc(Br)o1	none
Nc1nc(NCc2ccccc2)nc(-c2ccccc2)n1	AI-2 QS modul -82 | JMH597 growth rt inactive | BB721 lum counter 87 | BB721 growth inactive | JMH597 AI-2 mod 92
CC1=C(C(=O)N2CCOCC2)CC(CC(=O)NC2CCCC2)C(=O)N1Cc1ccc(F)cc1 (stereo not given)	none (no result: AI-2 QS modul, NTR1 agonist)
CC(=O)C(Cl)C(=O)Nc1ccccc1 (stereo not given)	none (no result: AI-2 QS modul, NTR1 agonist)
Cc1ccc(CSc2nnc(-c3ccccn3)n2N)cc1	AI-2 QS modul inconclusive | JMH597 growth rt inactive | BB721 lum counter 91 | BB721 growth inactive | JMH597 AI-2 mod 95
O=C(NNc1nc2cc3c(cc2s1)OCO3)c1ccccc1	AI-2 QS modul -91 | JMH597 growth rt inactive | BB721 lum counter 98 | BB721 growth inactive | JMH597 AI-2 mod 98
Cc1cc(NC(=O)Cn2c(C)nc3ccccc3c2=O)ccc1Br	AI-2 QS modul -87 | JMH597 growth rt inactive | BB721 lum counter 99 | BB721 growth inactive | JMH597 AI-2 mod 99
O=C(Nc1cccnc1)c1cc(-c2cccc(Br)c2)nc2ccccc12	none
CC(=O)c1cccc(NC(=O)c2ccc([N+](=O)[O-])o2)c1	AI-2 QS modul inconclusive
O=C(Cn1nnc(-c2ccccc2NC(=O)c2ccccc2F)n1)NCc1ccco1	none
Cc1noc(C)c1NC(=O)N(C)C[C@H]1OCc2cnnn2CCCC(=O)N([C@H](C)CO)C[C@@H]1C	none (no result: AI-2 QS modul, NTR1 agonist)
COc1ccc(C)cc1S(=O)(=O)Nc1ccc(F)cc1	none
